Source: PubChem (Johns Hopkins Ion Channel Center)
TRPC6 act = mouse TRPC6 channel activators, primary screen, cell-based, HEK293, membrane potential dye; Short transient receptor potential channel 6 (Mus musculus), Q61143; HEK293-TRPC6 membrane potential dye fluorescence; hits give high values; B-score at 10 µM; hit rate 0.13% among 310,000; AID 2550, 2010;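 active = B-score of the integrated fluorescence ratio above library mean plus 3 SD, and starting fluorescence ratio within library mean plus 5 SD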;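 also: higher score means more depolarization so channel activation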
TRPC4 agonist = activators of mouse TRPC4 channel, primary screen, Fluo4 calcium, HEK293 TRPC4beta/mu-opioid cells; Fluo4 calcium fluorescence; hits give high values; B-score at 10 µM; hit rate 0.49% among 310,000; AID 2237, 2010;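 active = B-score above 5 SD of library B-scores, and initial fluorescence ratio not above library mean plus 5 SD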;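 also: positive B-score marks a calcium rise read as TRPC4 activation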
Target sequence (Q9QUQ5 whole entry, looked up): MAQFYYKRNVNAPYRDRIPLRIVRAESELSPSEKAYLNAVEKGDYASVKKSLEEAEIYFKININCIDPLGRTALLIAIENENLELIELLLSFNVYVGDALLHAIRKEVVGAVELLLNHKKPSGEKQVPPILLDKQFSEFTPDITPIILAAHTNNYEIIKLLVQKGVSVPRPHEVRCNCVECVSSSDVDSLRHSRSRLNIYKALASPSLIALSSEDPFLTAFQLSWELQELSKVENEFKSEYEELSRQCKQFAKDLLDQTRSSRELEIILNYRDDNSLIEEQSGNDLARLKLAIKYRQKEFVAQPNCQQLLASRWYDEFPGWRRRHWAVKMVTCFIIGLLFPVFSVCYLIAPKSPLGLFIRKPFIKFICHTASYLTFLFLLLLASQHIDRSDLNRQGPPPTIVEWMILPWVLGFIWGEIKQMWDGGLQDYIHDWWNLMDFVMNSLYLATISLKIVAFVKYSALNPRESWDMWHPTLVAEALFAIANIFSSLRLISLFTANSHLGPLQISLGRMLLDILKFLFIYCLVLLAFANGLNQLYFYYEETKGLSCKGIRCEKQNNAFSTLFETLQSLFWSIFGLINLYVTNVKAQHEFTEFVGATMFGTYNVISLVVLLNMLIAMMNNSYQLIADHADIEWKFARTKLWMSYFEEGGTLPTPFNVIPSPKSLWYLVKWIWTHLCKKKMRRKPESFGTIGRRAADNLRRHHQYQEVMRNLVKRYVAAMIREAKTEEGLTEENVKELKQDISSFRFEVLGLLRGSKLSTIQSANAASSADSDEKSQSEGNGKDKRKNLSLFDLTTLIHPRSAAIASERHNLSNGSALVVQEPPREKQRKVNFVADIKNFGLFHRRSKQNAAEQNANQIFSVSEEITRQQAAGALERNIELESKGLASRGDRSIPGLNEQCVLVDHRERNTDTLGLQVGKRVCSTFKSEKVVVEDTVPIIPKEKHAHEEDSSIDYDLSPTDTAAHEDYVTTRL
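Assay system: HEK293 stable line with TRPC4beta plus mu-opioid receptor; schedule: 45 min room-temperature Fluo4 loading, 110 s read; technique: kinetic Fluo4 calcium fluorescence; evaluation: integrated baseline-normalised fluorescence ratio, converted to per-well B score; controls: buffer (low) and maximal DAMGO (high)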
TRPC4 block = inhibitors of mouse TRPC4 channel, primary screen, Fluo4 calcium, HEK293 TRPC4beta/mu-opioid cells; Short transient receptor potential channel 4 (Mus musculus), Q9QUQ5; DAMGO-evoked Fluo4 calcium flux; hits give low values; B-score at 10 µM; hit rate 0.39% among 300,000; AID 2247, 2010;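 active = B-score over 3 SD under the library average, no early fluorescence shift, positive overall ratio signal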
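material = TRPC4beta/mu-opioid receptor HEK293 cell line | probe or stimulus = sequential submaximal and maximal DAMGO stimulation | compound dosing = one concentration per compound | measured by = Fluo4 Ca2+ flux fluorescence | evaluation = integrated fluorescence ratio relative to baseline, converted to per-well B score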
TRPC6 inhibitor = mouse TRPC6 channel inhibitors, primary screen, cell-based, HEK293, membrane potential dye; B-score at 10 µM; Short transient receptor potential channel 6 (Mus musculus), Q61143; hit rate 1.1% among 310,000; ACh-evoked depolarization; hits give low values;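 active = B-score under library mean minus 3 SD, initial fluorescence not abnormally high, positive integrated signal ratio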;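 also: B-score derived from integrated fluorescence ratio over the kinetic read; more negative B-score means stronger inhibition of depolarization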
TRPC4 PAM = positive allosteric modulators of TRPC4, primary screen, cell-based, mouse TRPC4beta, HEK293 mu-opioid, Fluo-4 calcium; DAMGO EC20, Fluo-4 Ca2+ flux; hits give high values; B-score at 10 µM; AID 2227, 2009; hit rate 0.42% among 310,000; Short transient receptor potential channel 4 (Mus musculus), Q9QUQ5;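 active = B-score of calcium response area above 5 SD of library B-scores, with initial fluorescence ratio within 5 SD of library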
TRPC4 spec 2 = mouse TRPC4 off-target activity of TRPC6 inhibitors, second screen | shares compounds with TRPC6 inhibitor | HEK293 TRPC4/MOR, membrane potential dye fluorescence; channel activated by saturating DAMGO dose | inhibition, % at 10 µM | hit rate 42% among 920;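 active = compounds whose fluorescence signal differed from control wells by over 3 SD, either direction, in both duplicate plates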
TRPC4 spec = mouse TRPC4 modulation by TRPC6 hits, confirmation, selectivity assay for TRPC6 inhibitor project, cell-based, HEK293 TRPC4/mu-opioid, membrane potential dye | shares compounds with TRPC6 inhibitor | membrane potential fluorescence | hit rate 61% among 920 | activity change, negative = inhibition, % at 10 µM;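 active = rise or fall in signal beyond 3 SD of buffer-only wells in both replicate plates, either sign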;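 also: integrated kinetic ratio of fluorescence range over baseline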
HEK293 MPD ctr 2-1 = nonspecific membrane potential effects, parental HEK293, confirmation, counter-screen for TRPC6 inhibitor project, cell-based, second counter screen; shares compounds with TRPC6 inhibitor; parental HEK293 membrane potential dye fluorescence; maximal acetylcholine challenge after compound addition; signal change vs control, % at 10 µM; hit rate 31% among 920; AID 2779, 2010;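 active = membrane potential signal moving either way by over 3 SD of the maximum-effect control, in both duplicate plates, meaning non-specific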
HEK293 MPD ctr-1 = membrane potential modulation in parental HEK293, confirmation, counter-screen for TRPC6 inhibitor project, cell-based. shares compounds with TRPC6 inhibitor. parental HEK293 membrane potential dye fluorescence. membrane potential signal change, % at 10 µM. hit rate 60% among 920;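 active = membrane potential signal shifting up or down by more than 3 SD of buffer-only wells, on both duplicate plates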
HEK293 MPD ctr-2 = parental HEK293 membrane potential modulation, confirmation, counter-screen for TRPC6 modulator project, cell-based. shares compounds with TRPC6 inhibitor. membrane potential dye fluorescence. membrane potential signal change, % at 10 µM. hit rate 51% among 2,400. AID 488924, 2010;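 active = membrane potential signal moves up or down beyond 5 SD from buffer-only wells, on both duplicate plates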
HEK293 MPD ctr 2-2 = second check of TRPC6 modulator effects in parental HEK293 cells; AID 488926; membrane potential dye fluorescence; after compound, maximal acetylcholine stimulation; shares compounds with TRPC6 inhibitor; inhibition, % at 10 µM; hit rate 14% among 2,400;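 active = membrane potential signal drops by more than 5 SD from the mean control signal, in both duplicate plates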
TRPC4 ctr mod = TRPC4 modulation by TRPC6 hit compounds, confirmation, selectivity assay for TRPC6 modulator project, cell-based, HEK293 TRPC4/mu-opioid, membrane potential dye, mouse. percent change from control (negative = decrease, positive = increase), % at 10 µM. membrane potential fluorescence. hit rate 69% among 2,400. shares compounds with TRPC6 inhibitor;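 active = membrane potential signal moved up or down beyond 5 SD of buffer control wells, in both duplicate plates, actives on both sides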
TRPC4/MOR inh 2 = mouse TRPC4 off-target activity of TRPC6 modulators, second screen | inhibition, % at 10 µM | HEK293 TRPC4/mu-opioid, membrane potential dye fluorescence; stimulated with maximal-effect DAMGO | AID 488928 | hit rate 55% among 2,400 | shares compounds with TRPC6 inhibitor;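 active = drop in membrane potential signal beyond 5 SD of the control wells in both duplicate plates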;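 also: TRPC4 counter screen for TRPC6 hits run under conditions tuned for TRPC6 not TRPC4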
TRPC6 block conf = mouse TRPC6 channel inhibitors, confirmation, HEK293 cells, membrane potential dye, duplicate. ACh-evoked depolarization. hit rate 43% among 3,300. inhibition, % at 10 µM. shares compounds with TRPC6 inhibitor;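 active = fluorescence ratio falls more than 5 SD below the full-stimulation control mean, in both duplicate runs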;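 also: integrated fluorescence ratio of peak minus minimum over baseline after agonist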
TRPC6 act conf = mouse TRPC6 channel activators, confirmation, HEK293 cells, membrane potential dye, duplicate; HEK293-TRPC6 membrane potential dye fluorescence, FDSS; shares compounds with TRPC6 inhibitor; activation, % at 10 µM; hit rate 11% among 2,800;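 active = ratio signal rise beyond 5 SD above unstimulated control wells' mean, seen in both duplicate runs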
Large screens that a line does not name were inactive (follow-up assays come after a bar, where shown). A selection: hits, their analogues and other compounds. The true share with any hit is near 2.3%.

O=C(CCN1C(=O)/C(=C/c2ccc3c(c2)OCO3)SC1=S)Nc1cccc(C(=O)O)c1	none
Cc1ccccc1CN1CCSc2sccc2C1=O	none
O=C(O)c1ccc(NC(=S)NC(=O)c2ccc(-c3ccc(Br)cc3)o2)cc1	none
CCN(CC)CCCNC(=S)N1CCn2c(nc3ccccc32)C1	none
COc1c(/C=N/Nc2nc(N3CCCCC3)nc(N3CCCCC3)n2)cccc1[N+](=O)[O-]	none
CCC(=O)c1c(NCCc2ccccc2)cc(C)oc1=O	none
CCCCN1CCc2c([nH]c3ccccc23)C1=O	none
Cc1nc2c(C)cccc2c2c1CCN2c1ccccc1F	TRPC6 inhibitor -5.8 | HEK293 MPD ctr-2 -143% | HEK293 MPD ctr 2-2 inactive | TRPC4 ctr mod -20% | TRPC4/MOR inh 2 58% | TRPC6 block conf 50% | TRPC6 act conf inactive
Cc1ccc(N2CC(C(=O)Nc3ncc([N+](=O)[O-])s3)CC2=O)cc1 (stereo not given)	none
CCOC(=O)C1=NN(c2ccc(Cl)cc2)C(c2ccccc2)CC1=O (stereo not given)	TRPC6 inhibitor -7.5 | TRPC4 spec 2 inactive | TRPC4 spec inactive | HEK293 MPD ctr 2-1 inactive | HEK293 MPD ctr-1 inactive | TRPC6 block conf inactive | TRPC6 act conf inactive
CN1CCN(NC(=O)CN2C(=O)/C(=C/c3ccccc3Cl)SC2=S)CC1	TRPC6 inhibitor -8.3 | TRPC4 spec 2 64% | TRPC4 spec inactive | HEK293 MPD ctr 2-1 inactive | HEK293 MPD ctr-1 -130% | TRPC6 block conf 61% | TRPC6 act conf inactive
COc1ccccc1C(CNC(=O)C(C)(C)Oc1ccc(Cl)cc1)N1CCCC1 (stereo not given)	TRPC6 inhibitor -5.7 | HEK293 MPD ctr-2 194% | HEK293 MPD ctr 2-2 inactive | TRPC4 ctr mod 33% | TRPC4/MOR inh 2 42% | TRPC6 block conf 52%
CCc1ccc(NC(=O)C2=CC(c3ccc(OC)c(OC)c3)=NS(=O)(=O)N2C)cc1	TRPC6 inhibitor -5.74 | HEK293 MPD ctr-2 inactive | HEK293 MPD ctr 2-2 inactive | TRPC4 ctr mod -17.5% | TRPC4/MOR inh 2 65.5% | TRPC6 block conf inactive | TRPC6 act conf inactive
CCOC(=O)N1CCN(C(=O)c2cc3cc(Cl)ccc3[nH]2)CC1	TRPC6 inhibitor -6.07 | HEK293 MPD ctr-2 inactive | HEK293 MPD ctr 2-2 inactive | TRPC4 ctr mod inactive | TRPC4/MOR inh 2 inactive | TRPC6 block conf inactive | TRPC6 act conf inactive
COc1ccc(NC(=O)CC2Nc3cccc4cccc(c34)NC2=O)cc1 (stereo not given)	none
COCCCn1c(=NC(C)=O)c(C#N)cc2c(=O)n3cccc(C)c3nc21	TRPC6 inhibitor -5.97 | HEK293 MPD ctr-2 -140.5% | HEK293 MPD ctr 2-2 inactive | TRPC4 ctr mod -41.5% | TRPC4/MOR inh 2 28.0% | TRPC6 block conf inactive | TRPC6 act conf inactive
Cc1ccccc1NC(=O)Cc1nc(COC(=O)CNS(=O)(=O)c2cccc(Br)c2)cs1	none
Cc1cc(=O)n2nc(N3CCCC(C(=O)N4CCc5ccccc54)C3)sc2n1 (stereo not given)	TRPC6 inhibitor -8.73 | TRPC4 spec 2 inactive | TRPC4 spec inactive | HEK293 MPD ctr 2-1 inactive | HEK293 MPD ctr-1 inactive | TRPC6 block conf inactive | TRPC6 act conf inactive
CCN1C(=O)[C@H]2[C@H]3[C@H](O)[C@H](O)C/C(=N\OC[C@@H](C)[C@H](OCc4ccccc4)C(C)C)[C@@H]3CC[C@H]2C1=O	none
CSc1cccc(NC(=S)N2CCC(N(C)C3CCCCCC3)CC2)c1	TRPC6 inhibitor -7.8 | TRPC4 spec 2 58% | TRPC4 spec inactive | HEK293 MPD ctr 2-1 inactive | HEK293 MPD ctr-1 0.9% | TRPC6 block conf inactive | TRPC6 act conf inactive
Cc1cc(C)c2nc(C)cc(Nc3ccc(C(=O)N(C)C)cc3)c2c1	TRPC6 inhibitor -5.37 | HEK293 MPD ctr-2 -114.5% | HEK293 MPD ctr 2-2 inactive | TRPC4 ctr mod -22.5% | TRPC4/MOR inh 2 inactive | TRPC6 block conf inactive | TRPC6 act conf inactive
COc1ccc(S(=O)(=O)NNc2nc(C)cc(C)n2)cc1Br	none
COc1ccc(C(=O)Nc2cccc(N(C)S(C)(=O)=O)c2)cc1OC	none
CC(=Nc1ccccc1)c1sc2ccccc2c1O	TRPC6 act 13 | HEK293 MPD ctr-2 395% | HEK293 MPD ctr 2-2 inactive | TRPC4 ctr mod 56% | TRPC4/MOR inh 2 inactive | TRPC6 block conf inactive | TRPC6 act conf 116%
